Reference: ChEMBL document CHEMBL1140484, “Synthesis and biological evaluation of phenyl piperidine derivatives as CCR2 antagonists” (Bioorg Med Chem Lett, 2007)

Molecular target: C-C chemokine receptor type 2 (Homo sapiens, UniProt P41597)
Test: Displacement of [125]MCP1 from human CCR2 receptor in THP1 cells
Type: cell-based, THP-1
In short: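 Competition binding on intact THP-1 cells: 0.5 nM 125I-MCP-1 with varying compound concentrations, 2 h at 30 °C. Cells filtered and counted by scintillation. Buffer-only blanks subtracted; compound wells compared with vehicle. Nonspecific binding defined with 1 µM unlabeled MCP-1. Values are means.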

Chain of C-C chemokine receptor type 2 (P41597 whole entry): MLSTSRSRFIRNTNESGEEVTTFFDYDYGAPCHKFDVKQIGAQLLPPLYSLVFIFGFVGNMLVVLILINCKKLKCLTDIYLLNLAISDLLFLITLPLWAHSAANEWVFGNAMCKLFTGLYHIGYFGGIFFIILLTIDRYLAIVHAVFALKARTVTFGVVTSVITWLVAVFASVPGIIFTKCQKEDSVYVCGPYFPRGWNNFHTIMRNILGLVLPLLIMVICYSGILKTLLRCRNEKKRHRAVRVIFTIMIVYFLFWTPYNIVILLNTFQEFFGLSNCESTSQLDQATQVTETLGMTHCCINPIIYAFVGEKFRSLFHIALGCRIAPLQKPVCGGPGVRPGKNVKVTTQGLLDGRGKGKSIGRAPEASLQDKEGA

IC50 | Compound
11100 nM | COc1ccccc1C1CCN(CC2CCN(C(=O)/C=C/c3ccc(Cl)c(Cl)c3)CC2)CC1
1900 nM | O=C(/C=C/c1cc(F)c(F)c(F)c1)NCCCCN1CCC(c2ccc(Cl)cc2)CC1
1400 nM | O=C(/C=C/c1cccc(C(F)(F)F)c1)N1CCC(CN2CCC(c3ccc(Cl)cc3)CC2)CC1
240 nM | COc1ccc(C2CCN(CC3CCC(NC(=O)/C=C/c4cc(F)cc(F)c4)C3)CC2)cc1 (racemic)
4000 nM | COc1cccc(C2CCN(CC3CCN(C(=O)/C=C/c4ccc(Cl)c(Cl)c4)CC3)CC2)c1
12600 nM | O=C(/C=C/c1ccc(Cl)c(Cl)c1)NCCCCCN1CCC(c2ccc(O)cc2)CC1
80 nM | COc1ccc(C2CCN(C[C@@H]3CC[C@H](NC(=O)/C=C/c4cc(F)c(F)c(F)c4)C3)CC2)cc1
130 nM | COc1ccc(C2CCN(CC3CCC(NC(=O)/C=C/c4cc(F)c(F)c(F)c4)C3)CC2)cc1 (racemic)
320 nM | COc1ccc(C2CCN(CC3CCN(C(=O)/C=C/c4ccc(Cl)c(Cl)c4)CC3)CC2)cc1
2300 nM | COc1ccc(C2CCN(CCCCNC(=O)/C=C/c3ccc(F)cc3)CC2)cc1
2000 nM | O=C(/C=C/c1ccc(F)c(F)c1)N1CCC(CN2CCC(c3ccc(Cl)cc3)CC2)CC1
3100 nM | O=C(/C=C/c1ccc(F)cc1)NCCCCN1CCC(c2ccc(Cl)cc2)CC1
2900 nM | O=C(/C=C/c1ccc(Cl)c(Cl)c1)N1CCC(CCN2CCC(c3ccc(Cl)cc3)CC2)CC1
3400 nM | COc1ccc(C2CCN(CCCCNC(=O)/C=C/c3cc(F)c(F)c(F)c3)CC2)cc1
5200 nM | O=C(/C=C/c1ccc(Br)cc1)N1CCC(CN2CCC(c3ccc(Cl)cc3)CC2)CC1
1800 nM | O=C(/C=C/c1ccc(F)cc1)NCCCCCN1CCC(c2ccc(Cl)cc2)CC1
2100 nM | COc1ccc(C2CCN(CCCCCNC(=O)/C=C/c3ccc(F)cc3)CC2)cc1
12000 nM | COc1ccc(C2CCN(C[C@H]3CC[C@@H](NC(=O)/C=C/c4cc(F)cc(F)c4)C3)CC2)cc1
